Experimental data gathered from unrelated publications.
Each line is one published result; the experiments were not run side by side.
Effect on: cell growth or viability

SMILES	cell line	technique	tested at	time	measurement	value
C/C=C/C[C@H](C)[C@@H](OC)[C@@H](C)[C@H](O)C[C@H]1OC(=O)C=C[C@H]1CC	A2780	MTT	–	48 h	GI50	0.041 µM
Cc1nc2ccc(Cl)cc2c(=O)n1NC(=O)CCl	LoVo	LDH	200 µg/mL	24 h	viability	89.5%
COc1ccc2c(c1)C(=NNc1ncnc3cc(OC)c(OC)cc13)C(=O)N2	HT-29	–	10 µM	–	inhibition	20.9%
S=C([S][Au-][P+](CCCCCC[P+]([Au-][S]C(=S)n1cccn1)(c1ccccc1)c1ccccc1)(c1ccccc1)c1ccccc1)n1cccn1	TK-10	–	–	–	GI50	11 µM
CC(C)c1cc(C(=O)N2Cc3ccccc3C2)c(O)c2c1CCC2=O	UMUC3	ATP luminescence	–	72 h	IC50	> 100 µM
COc1cc(NCC(=O)Nn2c(C)nc3ccc(Cl)cc3c2=O)cc(OC)c1OC	LoVo	LDH	200 µg/mL	24 h	viability	59.5%
COc1cc(Nc2nccc(-c3cnn4nc(OC)ccc34)n2)cc(C(F)(F)F)c1	LoVo	ATP luminescence	–	–	IC50	0.16 µM
CC(C)c1cc(C(=O)N2Cc3ccccc3C2)c(O)c2c1C(=O)CC2	UMUC3	ATP luminescence	–	72 h	IC50	55.6 µM
Cc1c(-c2cccc(C(F)(F)F)c2)sc2[nH]c(=O)n([C@H](C)c3cccc4ccccc34)c(=O)c12	NCI-H1650	fluorescence	10 µM	–	inhibition	> 80%
Cc1ccc2c(c1)C(=NNc1nc3ccccc3n(C)c1=O)C(=O)N2	HT-29	–	30 µM	–	inhibition	47.6%
Cc1c(CN(C)C(=O)/C=C/c2cnc3c(c2)CC(CCN)C(=O)N3)oc2ccccc12 (centres unmarked)	IMR-90	resazurin	30 µM	72 h	inhibition	12%
C=CC(=O)Nc1cc(-n2c(=O)ccc3cnc4ccc(-c5ccc(NS(C)(=O)=O)cc5)cc4c32)ccc1C	U2932	–	–	48 h	GI50	2.15 µM
Cn1c(=O)c(NN=C2C(=O)Nc3ccccc32)nc2ccccc21	HT-29	–	30 µM	–	inhibition	73%
COc1cccc(Oc2ccccc2NC(=O)CNC(=O)c2cccc3ccccc23)c1	TK-10	SRB	–	48 h	GI50	1.58 µM
C=CC(=O)N1CCC[C@@H](n2nc(-c3ccc(Oc4ccccc4)cc3)c3c(N)ncnc32)C1	U2932	–	–	48 h	GI50	5 µM
CCc1ccc(/C=N/n2c(C)nc3ccc(C)cc3c2=O)s1	LoVo	LDH	200 µg/mL	24 h	viability	89.5%
COc1ccc(-c2ccc(-c3ccc(C(=N)N)nc3)s2)cc1	TK-10	–	–	–	GI50	1.89 µM
